Assay results reported in ChEMBL document CHEMBL2057113, “Modern phenotypic drug discovery is a viable, neoclassic pharma strategy” (J Med Chem, 2012).
Counter-ions that a name gives are not always drawn. Activity calls are given as the source filed them. The rule behind the calls is not given here.

Key:
Beta-secretase 1 = Beta-secretase 1 (Homo sapiens, UniProt P56817); test: Inhibition of human BACE1 using BACE1-IgG construct by labeled substrate hydrolysis detection assay
Method in brief: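 Soluble human BACE activity: purified BACE-IgG ectodomain construct hydrolyzing a labeled peptide substrate.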

[1] = Toxicity in endothelial precursor cells co-cultured with stromal precursor ADSC cells by total nuclei count detection based phenotypic drug discovery based assay
Method in brief: (§1)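 384-well coculture of endothelial colony-forming cells (ECFC) with adipose-derived stromal cells (ADSC) at 37 °C, 5% CO2. Screening at 2 μM single point on CD31-positive cord area; actives retested in 10-point dose response, with CD31 cord area as cord formation read-out and total nuclei count as cytotoxicity read-out.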

[2] = Inhibition of endothelial cord area formation in endothelial precursor cells by CD31 cord area detection based phenotypic drug discovery based assay; format: functional; method in brief: as §1
Gamma-secretase = test: Inhibition of human gamma secretase expressed in HEK293 cells coexpressing human APP by soluble beta-APP detection based ELISA; format: cell-based
Method in brief: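 HEK293 cells expressing recombinant human APP; soluble APPsβ production measured by ELISA with a mouse monoclonal antibody to the β-secretase neoepitope of hAPP.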

[3] = biological target: Gamma-secretase (Homo sapiens) (UniProt Q96BI3+Q9NZ42+Q8WW43+P49768+Q92542+P49810); test: Inhibition of human gamma secretase-expressed in HEK293 co-expressing human Notch-1 cells assessed as effect on enzyme-mediated Notch-1 processing up to 5 uM; format: cell-based
Method in brief: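 HEK293 cells expressing a human Notch-1 construct lacking the extracellular ligand-binding domain (analogous to constitutively active mouse NotchΔE); γ-secretase cleavage detected with a mouse monoclonal antibody to the γ-secretase neoepitope of human Notch-1; tested up to 5 μM.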

[4] = Toxicity in human HeLa cells assessed as cell cycle arrest at G2M phase by flow cytometry based phenotypic drug discovery based assay
[5] = Inhibition of cell migration in endothelial precursor cells by Oris cell migration kit based phenotypic drug discovery based assay; format: functional
U-87 MG [6] = test: In-vivo inhibition of angiogenesis in human U87MG cells xenografted in athymic nude Harlan mouse at 30 mg/kg, sc dosed twice daily for 3 days measured 3 days post dose by fluorescence microscopy; format: functional, organism-based; set-up: dose 30 mg/kg; conditions: U-87MG ATCC
Method in brief: (§2)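 U87MG glioblastoma cells mixed 1:1 with Matrigel, 5.0 × 10^6 cells injected subcutaneously into right rear flank of female athymic nude mice; grown to mean 250 mm3, randomized by tumor volume and body weight (10/group). Dosing twice daily for 3 days: sc in 100% peanut oil, or oral gavage in 10% acacia. Tumors excised, zinc-Tris fixed, paraffin sectioned at 4 μm.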

U-87 MG [7] = test: In-vivo inhibition of angiogenesis in human U87MG cells xenografted in athymic nude Harlan mouse at 10 mg/kg oral gavage dosed twice daily for 3 days measured 3 days post dose by fluorescence microscopy; format: functional, organism-based; set-up: dose 10 mg/kg; conditions: U-87MG ATCC; method in brief: as §2
HEK293 = test: Inhibition of ACC expressed in HEK293 cells assessed as effect on incorporation of [14C]acetate into triacylglycerol; format: cell-based; conditions: Homo sapiens
Method in brief: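 HEK293 cells moved from growth medium (DMEM, 10% FBS) into Opti-MEM containing compound in 0.2% DMSO for 1 h, then labeled with 30 μM [14C]acetate for 4 h. Cells washed, dissolved in Triton X-100 (0.175%) with basic ethanol/isopropanol at room temperature; labeled triacylglycerol extracted into heptane and counted by liquid scintillation.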

Beta-secretase 1, sequence (P56817 whole entry, the tested form may be a part): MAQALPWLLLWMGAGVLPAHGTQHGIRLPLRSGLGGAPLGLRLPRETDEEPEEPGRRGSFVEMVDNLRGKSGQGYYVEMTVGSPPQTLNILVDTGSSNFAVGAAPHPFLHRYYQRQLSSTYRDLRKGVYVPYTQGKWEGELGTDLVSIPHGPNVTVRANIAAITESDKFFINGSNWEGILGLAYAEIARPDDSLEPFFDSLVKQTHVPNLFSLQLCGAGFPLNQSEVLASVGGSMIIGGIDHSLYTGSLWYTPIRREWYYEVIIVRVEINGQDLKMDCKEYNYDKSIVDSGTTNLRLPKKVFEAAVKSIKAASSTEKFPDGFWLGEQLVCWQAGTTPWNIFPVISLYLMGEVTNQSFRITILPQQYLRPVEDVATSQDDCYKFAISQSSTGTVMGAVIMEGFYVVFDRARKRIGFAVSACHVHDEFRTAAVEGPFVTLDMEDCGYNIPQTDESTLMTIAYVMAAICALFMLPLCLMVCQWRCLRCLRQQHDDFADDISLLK

SMILES	IC50 (Beta-secretase 1) [µM]	IC50 [2] [µM]	IC50 (Gamma-secretase) [µM]	inhibition [3]	IC50 [5] [µM]	EC50 [2] [µM]	IC50 [1] [µM]	EC50 [4] [µM]	EC50 [1] [µM]	inhibition (U-87 MG [6])	inhibition (U-87 MG [7])	inhibition (HEK293)
Cc1ccc(OCC(=O)N[C@H]2c3cc(NC(=O)COc4ccc(C#N)cc4C)ccc3C[C@H]2O)cc1	4	1.45	> 5	inactive			> 10					
Cc1ccc(OCC(=O)N[C@H]2c3cc(NC(=O)[C@@H](C)Oc4ccc(C#N)cc4C)ccc3C[C@@H]2O)cc1 (mixture of isomers)				inactive	> 40	0.021		> 10	> 10	Active		
Cc1ccc(OCC(=O)N[C@@H]2c3cc(NC(=O)COc4ccc(C#N)cc4C)ccc3C[C@@H]2O)cc1	45.6	9.1	> 5	inactive			> 10					
CNC(=O)c1cc(Oc2ccc(NC(=O)Nc3ccc(Cl)c(C(F)(F)F)c3)cc2)ccn1 [SORAFENIB TOSYLATE]		0.00421			16.7			> 10	5.46			

Further lines, with some results ahead:

IC50 (Beta-secretase 1) [µM]	IC50 [2] [µM]	IC50 (Gamma-secretase) [µM]	inhibition [3]	IC50 [5] [µM]	EC50 [2] [µM]	SMILES	IC50 [1] [µM]	EC50 [4] [µM]	EC50 [1] [µM]	inhibition (U-87 MG [6])	inhibition (U-87 MG [7])	inhibition (HEK293)
	0.0096			13.6		CCN(CC)CCNC(=O)c1c(C)[nH]c(/C=C2\C(=O)Nc3ccc(F)cc32)c1C [SUNITINIB]		> 10	> 10		Active	
0.142	0.022	> 5	inactive			Cc1ccc(OCC(=O)N[C@H]2c3cc(NC(=O)COc4ccc(C#N)cc4C)ccc3C[C@@H]2O)cc1	> 10					
13.6	2.5	> 5	inactive			Cc1ccc(OCC(=O)N[C@@H]2c3cc(NC(=O)COc4ccc(C#N)cc4C)ccc3C[C@H]2O)cc1	> 10					
				13	0.041	CCNC(=O)Nc1sc2ccccc2c1C(=O)N1CCC2(CC1)CC(=O)c1cc(-c3nccs3)ccc1O2		> 10	> 10			Active
